Assay [1] can be described thus: Her2 expression decrease, cell viability multiplex – SKBR3 breast tumor cells, AlphaScreen, ATP viability, primary screen (AID 461;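 active = Her2 level under about 52% in both replicate screens, with viability over 70% of control, limit read from the data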;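 for Her2 level: lower value means less Her2 protein in the cells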;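 for viability: percent of carrier control wells set as 100% viability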). Conditions: SKBR3 Her2 protein level, 18-24 h, measured here: SKBR3 viability, ATP luminescence, at 10 µM. For orientation: In Alpha technology, singlet oxygen from a donor bead excites a nearby acceptor bead.
Assay [2] addresses Receptor tyrosine-protein kinase erbB-2 (Homo sapiens) (UniProt P04626). Described as above. As to conditions: 18-24 h, at 10 µM, stronger effect = lower value.
Assay [3] in a line: reduced viability of SK-BR-3 breast cancer cells – cell-based, 24 h, human, pilot screen (AID 572).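 Note: compound exposure lasted between 18 and 24 h rather than exactly 24 h; 100% = carrier-treated control wells.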 Conditions: SK-BR-3 viability, CellTiter-Glo luminescence, at 10 µM, stronger effect = lower value.
Assay [4] is described as follows: HUVEC growth inhibition – cell-based, human, primary screen (AID 575;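 active = viability at or below 30% in both replicate assays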;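 note: 100% = median of untreated cell wells with 0.1% DMSO on each plate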). Conditions: HUVEC proliferation, CellTiter-Glo luminescence, 72 h; at 10 µM; stronger effect = lower value. In short, it runs like this: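 Test system: primary human umbilical vein endothelial cells. Quantity: 1250 cells/well. Compound: single 10 µM dose, 0.1% DMSO, from 5x medium stock. Timing: 72 h treatment at 37 °C. Detection: ATP-based CellTiter-Glo luminescent read. Benchmarks: vehicle and MePR control wells. Format: 384-well plates coated with collagen.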
(ATP-based viability assays read luminescence as a measure of living cells.)

Assay [5] can be described thus: H69AR cell proliferation blockers – human, duplicate replicates, primary screen (AID 580;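 active = viability at or under a set limit in both replicates, limit being median viability minus 3 SD, cut at about 48% in these data, passing the limit was not always enough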;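 note: 100% = mean luminescence of untreated wells and 0% = no signal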). As to conditions: H69AR lung tumor cells viability, ATP luminescence, 72 h; at 10 µM; stronger effect = lower value.
Assay [6] is described as follows: MRP1 drug-resistance reversers in H69AR cells – cell-based, doxorubicin co-treatment, pilot screen (AID 601;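 active = viability loss from added drug above about 55%, and viability with drug at most 40%, in both replicates, limit read from the data, passing the limit was not always enough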). As to conditions: CellTiter-Glo, 72 h, at 10 µM; for differential viability (reversal): stronger effect = higher value.
Where [7] appears, read: H69AR cells + 2 uM doxorubicin, measured here: viability with 2 uM doxorubicin, stronger effect = lower value.
[8] abbreviates: H69AR cells, compound alone cytotoxicity.

Structures are written as SMILES. Active and inactive are the calls of the source.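 Rule for the calls, unless noted: active = viability at or below 10% of carrier control in both of two separate runs; inconclusive = viability at or below 10% in only one of the two runs; inactive = the rest.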

Sequence of Receptor tyrosine-protein kinase erbB-2 (Homo sapiens) (P04626 whole entry, looked up): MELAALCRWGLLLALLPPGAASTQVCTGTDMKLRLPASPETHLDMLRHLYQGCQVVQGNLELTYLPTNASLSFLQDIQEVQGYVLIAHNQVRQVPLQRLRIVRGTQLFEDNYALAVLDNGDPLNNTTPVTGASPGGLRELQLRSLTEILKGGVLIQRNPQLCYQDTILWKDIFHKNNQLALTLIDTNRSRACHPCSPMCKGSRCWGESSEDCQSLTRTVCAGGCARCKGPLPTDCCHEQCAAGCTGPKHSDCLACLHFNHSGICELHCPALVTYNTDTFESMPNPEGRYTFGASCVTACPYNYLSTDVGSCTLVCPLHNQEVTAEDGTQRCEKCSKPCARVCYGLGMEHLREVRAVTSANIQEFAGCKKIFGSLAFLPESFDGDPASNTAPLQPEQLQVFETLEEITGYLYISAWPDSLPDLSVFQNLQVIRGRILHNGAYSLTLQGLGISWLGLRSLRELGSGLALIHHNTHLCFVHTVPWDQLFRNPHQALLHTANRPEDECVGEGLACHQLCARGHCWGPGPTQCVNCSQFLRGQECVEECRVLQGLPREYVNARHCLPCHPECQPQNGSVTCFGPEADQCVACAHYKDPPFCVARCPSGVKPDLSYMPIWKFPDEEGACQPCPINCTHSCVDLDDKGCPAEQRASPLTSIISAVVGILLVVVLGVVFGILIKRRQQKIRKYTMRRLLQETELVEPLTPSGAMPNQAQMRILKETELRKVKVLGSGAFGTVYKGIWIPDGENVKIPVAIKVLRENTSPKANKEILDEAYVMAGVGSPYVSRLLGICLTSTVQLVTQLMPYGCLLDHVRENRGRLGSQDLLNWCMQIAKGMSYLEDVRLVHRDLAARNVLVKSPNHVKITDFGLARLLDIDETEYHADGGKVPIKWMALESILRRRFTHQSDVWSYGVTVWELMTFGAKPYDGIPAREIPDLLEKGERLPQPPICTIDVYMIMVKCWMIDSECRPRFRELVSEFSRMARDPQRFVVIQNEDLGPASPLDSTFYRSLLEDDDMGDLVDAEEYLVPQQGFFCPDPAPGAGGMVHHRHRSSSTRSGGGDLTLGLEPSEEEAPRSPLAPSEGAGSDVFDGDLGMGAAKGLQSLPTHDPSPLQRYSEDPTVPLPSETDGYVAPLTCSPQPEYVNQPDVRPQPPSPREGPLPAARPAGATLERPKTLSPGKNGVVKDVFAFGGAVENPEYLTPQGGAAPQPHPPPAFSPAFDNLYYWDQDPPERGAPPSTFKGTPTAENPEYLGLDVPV

As for `N=c1c[n+](N2CCOCC2)[n-]o1`, the viability in assay [1] was 114%; in assay [3], 114% (inactive); in assay [4] it was 97.7% (inactive); in assay [5], 96.5% (inactive); in assay [6] (setting [7]), 101%; in assay [6] (setting [8]), 96.5%. In addition, in assay [2], the Her2 level was 100% (inactive). Also, in assay [6] (H69AR cells + 2 uM doxorubicin), the differential viability (reversal) was -4.17% (inactive).
Take `COc1ccccc1OCC(O)COC(N)=O` (stereo unspecified): the viability in assay [1] was 93.5%; in assay [3] it was 93.5% (inactive); in assay [4] it was 90.5% (inactive); in assay [5] it was 99.9% (inactive); in assay [6] (setting [7]) it was 92%; in assay [6] (setting [8]) it was 99.9%. Besides, the Her2 level in assay [2] was 96% (inactive). For the same molecule, in assay [6] (H69AR cells + 2 uM doxorubicin), the differential viability (reversal) is 7.94% (inactive).
Take `C[C@]12CCC(=O)C=C1CC[C@@H]1[C@@H]2CC[C@@]2(C)[C@H]1CC[C@]2(O)C(=O)CO`: the viability was 99% in assay [1]; 99% (inactive) in assay [3]; 97.7% (inactive) in assay [4]; 92.8% (inactive) in assay [5]; 99.4% in assay [6] (setting [7]); 92.8% in assay [6] (setting [8]). In addition, the Her2 level in assay [2] was 142% (inactive). Besides, the differential viability (reversal) in assay [6] (H69AR cells + 2 uM doxorubicin) is -6.52% (inactive).
Consider `Cc1nnc(SCC2=C(C(=O)O)N3C(=O)[C@@H](NC(=O)Cn4cnnn4)[C@H]3SC2)s1`, for which the viability in assay [1] was 88.5%; in assay [3], 88.5% (inactive); in assay [4], 105% (inactive); in assay [5], 101% (inactive); in assay [6] (setting [7]), 98.7%; in assay [6] (setting [8]), 101%. In assay [2], the Her2 level is 99.5% (inactive). Moreover, the differential viability (reversal) in assay [6] (H69AR cells + 2 uM doxorubicin) was 1.93% (inactive).
As to `COc1ccc(CN(CCN(C)C)c2ccccn2)cc1`, the viability in assay [1] is 91%; in assay [3], 91% (inactive); in assay [4] it was 97.4% (inactive); in assay [5], 93.9% (inactive); in assay [6] (setting [7]) it was 74.4%; in assay [6] (setting [8]), 93.9%. The Her2 level in assay [2] is 104% (inactive). Moreover, the differential viability (reversal) in assay [6] (H69AR cells + 2 uM doxorubicin) is 19.5% (inactive).
For the molecule `CCN(CC)CC#CCOC(=O)C(O)(c1ccccc1)C1CCCCC1` (stereo unspecified), the viability is 82% in assay [1]; 82% (inactive) in assay [3]; 79.6% (inactive) in assay [4]; 71.7% (inactive) in assay [5]; 72.1% in assay [6] (setting [7]); 71.7% in assay [6] (setting [8]). Also, the Her2 level in assay [2] was 99% (inactive). For the same molecule, the differential viability (reversal) in assay [6] (H69AR cells + 2 uM doxorubicin) was -0.33% (inactive).
As for `C[C@@H]1C[C@H]2[C@@H]3CCC4=CC(=O)C=C[C@]4(C)[C@@]3(F)[C@@H](O)C[C@]2(C)[C@H]1C(=O)CO`, the viability was 84% in assay [1]; 84% (inactive) in assay [3]; 102% (inactive) in assay [4]; 91.2% (inactive) in assay [5]; 102% in assay [6] (setting [7]); 91.2% in assay [6] (setting [8]). Besides, in assay [2], the Her2 level is 150% (inactive). For the same molecule, the differential viability (reversal) in assay [6] (H69AR cells + 2 uM doxorubicin) is -10.7% (inactive).
On to `C[C@H]1C[C@@H]2[C@H]([C@@H](O)C[C@@]3(C)[C@H]2CC[C@]3(O)C(=O)CO)[C@@]2(C)C=CC(=O)C=C12`, for which the viability is 115% in assay [1]; 115% (inactive) in assay [3]; 93.8% (inactive) in assay [4]; 88.1% (inactive) in assay [5]; 78.7% in assay [6] (setting [7]); 88.1% in assay [6] (setting [8]). In addition, in assay [2], the Her2 level is 115% (inactive). For the same molecule, the differential viability (reversal) in assay [6] (H69AR cells + 2 uM doxorubicin) is 9.38% (inactive).
Turning to `CCCCOc1ccc(OCCCN2CCOCC2)cc1`, the viability in assay [1] is 96.5%; in assay [3], 96.5% (inactive); in assay [4], 91.7% (inactive); in assay [5], 103% (inactive); in assay [6] (setting [7]) it was 95.2%; in assay [6] (setting [8]), 103%. For the same molecule, the Her2 level in assay [2] was 108% (inactive). Also, the differential viability (reversal) in assay [6] (H69AR cells + 2 uM doxorubicin) was 7.79% (inactive).
`CCCCC1C(=O)N(c2ccccc2)N(c2ccccc2)C1=O`: the viability in assay [1] is 99%; in assay [3] it was 99% (inactive); in assay [4], 99.1% (inactive); in assay [5], 98.5% (inactive); in assay [6] (setting [7]), 91.1%; in assay [6] (setting [8]), 98.5%. The Her2 level in assay [2] is 90.5% (inactive). Moreover, the differential viability (reversal) in assay [6] (H69AR cells + 2 uM doxorubicin) was 7.41% (inactive).
Take `CS(=O)(=O)Nc1ccc([N+](=O)[O-])cc1Oc1ccccc1`: the viability in assay [1] is 118%; in assay [3], 118% (inactive); in assay [4], 106% (inactive); in assay [5], 108% (inactive); in assay [6] (setting [7]) it was 97.6%; in assay [6] (setting [8]) it was 108%. Further, in assay [2], the Her2 level is 103% (inactive). Also, the differential viability (reversal) in assay [6] (H69AR cells + 2 uM doxorubicin) is 10.3% (inactive).
For `O=C(O)Cc1cc(I)c(Oc2ccc(O)c(I)c2)c(I)c1`, the viability in assay [1] was 89%; in assay [3], 89% (inactive); in assay [4], 76% (inactive); in assay [5], 96.3% (inactive); in assay [6] (setting [7]), 100%; in assay [6] (setting [8]), 96.3%. The Her2 level in assay [2] was 106% (inactive). The differential viability (reversal) in assay [6] (H69AR cells + 2 uM doxorubicin) is -4.12% (inactive).
Consider `CN(C)CCOc1ccccc1Cc1ccccc1`, for which the viability in assay [1] was 88.5%; in assay [3], 88.5% (inactive); in assay [4] it was 107% (inactive); in assay [5], 100% (inactive); in assay [6] (setting [7]) it was 89.5%; in assay [6] (setting [8]) it was 100%. Further, the Her2 level in assay [2] was 95.5% (inactive). The differential viability (reversal) in assay [6] (H69AR cells + 2 uM doxorubicin) is 11% (inactive).
As to `CC[N+](C)(C)c1cccc(O)c1`, the viability in assay [1] is 97.5%; in assay [3], 97.5% (inactive); in assay [4], 81.1% (inactive); in assay [5], 95% (inactive); in assay [6] (setting [7]), 85.3%; in assay [6] (setting [8]) it was 95%. Besides, in assay [2], the Her2 level was 94.5% (inactive). For the same molecule, the differential viability (reversal) in assay [6] (H69AR cells + 2 uM doxorubicin) was 9.69% (inactive).
As to `Cc1cc(C)nc(NS(=O)(=O)c2ccc(N)cc2)n1`, the viability in assay [1] is 104%; in assay [3], 104% (inactive); in assay [4], 83.1% (inactive); in assay [5], 86.7% (inactive); in assay [6] (setting [7]) it was 79.4%; in assay [6] (setting [8]) it was 86.7%. The Her2 level in assay [2] is 110% (inactive). Besides, in assay [6] (H69AR cells + 2 uM doxorubicin), the differential viability (reversal) is 7.25% (inactive).
As to `CCCC(=O)O[C@]1(C(=O)CCl)[C@@H](C)C[C@H]2[C@@H]3CCC4=CC(=O)C=C[C@]4(C)[C@@]3(F)C(=O)C[C@@]21C`, the viability in assay [1] was 88.5%; in assay [3], 88.5% (inactive); in assay [4] it was 81.2% (inactive); in assay [5], 87.8% (inactive); in assay [6] (setting [7]), 81.4%; in assay [6] (setting [8]), 87.8%. The Her2 level in assay [2] was 122% (inactive). Also, the differential viability (reversal) in assay [6] (H69AR cells + 2 uM doxorubicin) was 6.43% (inactive).
For `CC(C)(C)NC[C@H](O)COc1nsnc1N1CCOCC1`, the viability was 112% in assay [1]; 112% (inactive) in assay [3]; 99.8% (inactive) in assay [4]; 106% (inactive) in assay [5]; 104% in assay [6] (setting [7]); 106% in assay [6] (setting [8]). Besides, the Her2 level in assay [2] is 110% (inactive). For the same molecule, the differential viability (reversal) in assay [6] (H69AR cells + 2 uM doxorubicin) is 2.23% (inactive).

In general, viability refers to a read-out of living cells in per cent, often relative to untreated cells.

These data come from PubChem BioAssay.
